From PubChem
The list is not random: actives were taken first. Their share in the collection is about 4.6%.
TAAR1 ag: agonists of human TAAR1. Q96RJ0. CHO RD-HGA16 TAAR1, Fluo-8 calcium fluorescence; vehicle wells 0%, saturating PEA agonist 100%. activation, % at 3 µM. actives 0.99% (n = 360,000);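 active = activation above the mean activation of all test compounds in the run plus 3 SD, cut at about 38% in these data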
Target sequence (Q96RJ0 whole entry, looked up): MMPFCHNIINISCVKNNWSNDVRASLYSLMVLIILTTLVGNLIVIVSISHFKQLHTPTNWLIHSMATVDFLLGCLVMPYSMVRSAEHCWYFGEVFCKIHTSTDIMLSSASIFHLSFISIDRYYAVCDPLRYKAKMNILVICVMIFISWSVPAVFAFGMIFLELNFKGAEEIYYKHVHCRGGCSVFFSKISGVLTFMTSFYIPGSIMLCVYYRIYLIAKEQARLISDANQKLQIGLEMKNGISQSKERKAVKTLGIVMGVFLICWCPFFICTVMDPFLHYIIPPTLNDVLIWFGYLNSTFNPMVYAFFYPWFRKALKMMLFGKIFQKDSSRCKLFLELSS
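Test system: RD-HGA16 (CHO) cells co-expressing Gα16 and hTAAR1 | Doses: Single dose, 3 µM | Schedule: 17-24 h seeding, 75 min 37 °C dye, 30 min RT | Evaluation: % activation from peak over basal fluorescence ratio, DMSO-to-PEA scaled | Technique: Kinetic Fluo-8 calcium fluorescence | Benchmarks: Low control DMSO, high control PEA (EC100)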
OX1R antag-1: blocks the human orexin 1 receptor | O43613 | CHO/OX1R cells, Fluo-8 calcium fluorescence, orexin A | inhibition, % at 5 µM | actives 0.43% (n = 330,000) | AID 434989;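 active = inhibition above its plate's threshold, mean inhibition of all tested compounds on the plate plus 3 SD, cut at about 37% in these data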;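 also: 0% = orexin A challenge wells and 100% = SB-334867-A antagonist wells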
GPR7 antag: human neuropeptides B/W receptor 1 antagonism; P48145; inhibition, % at 4.4 µM; GPR7-expressing cells, fluorescence antagonist assay; actives 1.1% (n = 290,000); in the data active = inhibition above about 16%, passing the limit was not always enough;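 also: cells stimulated with the agonist NPW; 0% = agonist with vehicle and 100% = vehicle without agonist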
Target sequence (P48145 whole entry, looked up): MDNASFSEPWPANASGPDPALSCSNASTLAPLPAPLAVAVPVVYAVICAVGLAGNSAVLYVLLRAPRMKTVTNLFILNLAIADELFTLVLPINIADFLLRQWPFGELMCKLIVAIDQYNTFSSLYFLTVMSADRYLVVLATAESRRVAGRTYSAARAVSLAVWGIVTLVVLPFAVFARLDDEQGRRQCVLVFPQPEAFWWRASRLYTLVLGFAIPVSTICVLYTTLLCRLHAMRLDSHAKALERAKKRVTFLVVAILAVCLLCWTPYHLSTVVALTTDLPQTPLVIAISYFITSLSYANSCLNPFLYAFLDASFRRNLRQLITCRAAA
TAAR1 antagonist: antagonists of human TAAR1; inhibition, % at 3 µM; actives 1.5% (n = 360,000); AID 624466; CHO RD-HGA16 TAAR1, Fluo-8 calcium fluorescence, antagonist; Q96RJ0;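 active = inhibition above a per-plate cutoff, the mean inhibition of test compounds on that plate plus 3 SD, cut at about 49% in these data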;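 also: 0% = DMSO plus EC80 beta-PEA response and 100% = DMSO alone without agonist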
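Assay system: RD-HGA16 CHO cells with stable hTAAR1 and Gα16 / Reagent: EC80 β-phenethylamine stimulus / Doses: 3 µM, single point / Timing: dye loading 75 min at 37 °C, then 30 min room temperature / Measured by: Fluo-8 intracellular calcium dye fluorescence, real-time kinetic reads / Controls: vehicle wells and EC80 agonist wells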
OX1R antag-2: OX1R (human) antagonism; OX1R-expressing cells, FRET antagonist read-out; O43613; inhibition, % at 6.6 µM; actives 1.8% (n = 330,000); in the data active = inhibition mostly above about 38%, no sharp cut-off; inactive = mostly below about 40%;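 also: 0% = agonist challenge alone and 100% = reference antagonist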
CHO parental Ca: signal in parental CHO cells, OX1R antagonist counter-screen; inhibition, % at 5.6 µM; parental CHO-K1, ATP-induced calcium, Fluo-8 fluorescence; actives 0.63% (n = 330,000);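 active = inhibition above that plate's mean sample inhibition plus 3 SD, cut at about 26% in these data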;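 also: 0% = ATP-challenged DMSO wells and 100% = DMSO wells without ATP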
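Material – parental CHO cells · Reagent – ATP stimulus · Compound – single nominal dose of 5.6 µM per compound · Detection – Fluo-8 fluorescence · Read-out basis – percent inhibition of calcium signal · Controls – ATP-challenged DMSO wells low, unchallenged DMSO wells high · Repeats – no replicates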
The depositor's hits bear a star; . = no result given.

SMILES	TAAR1 ag	OX1R antag-1	GPR7 antag	TAAR1 antagonist	OX1R antag-2	CHO parental Ca
Cc1c(C(=O)Nc2ccncc2)sc2nc(-c3ccccc3)cn12	13.0	-6.4	-1.8	58.1*	37.2*	13.3
CCn1c(SCC(=O)NC2CCCC2)nc2c1c(=O)n(C)c(=O)n2C	1.2	-13.2	-5.9	-12.2	18.8	-2.2
CCN1C(=O)c2cccc3c(S(=O)(=O)N(C(C)=O)c4ccc(OC(C)=O)cc4)ccc1c23	21.2	-12.6	.	49.0*	9.5	-11.8
Cc1cccc(Nc2nc(N)nc(N)c2N=O)c1	45.5*	.	.	-56.0	.	.
C[C@@H]1CN([C@@H](C)CO)C(=O)CCCn2nncc2CO[C@H]1CN(C)S(=O)(=O)c1ccc(F)cc1	3.3	.	.	-4.4	.	.
CCOc1ccccc1NC(=O)C1CCCN(S(=O)(=O)c2cccc3cccnc23)C1 (stereo unspecified)	4.5	-22.9	-9.4	15.7	38.2*	-32.0
COc1cc2cc(C[C@H](C)O)oc(=O)c2cc1OC	7.3	-5.7	.	1.3	4.4	-4.4
COc1ccc(-c2cc(C(F)(F)F)c(C#N)c(SCC(=O)Nc3nc(C)co3)n2)cc1	.	-2.9	-6.5	.	7.0	-5.5
O=[N+]([O-])c1cccc(-c2nc(-c3ccccc3)no2)c1	18.3	-16.6	-8.0	-4.5	11.6	-0.3
CC(C)(C)c1ccc(OCc2ccc(C(=O)N/N=C/c3ccc(O)c(O)c3)cc2)cc1	16.3	-10.4	-6.1	53.0*	10.6	3.6
Cc1cc(=O)oc(C)c1C(=O)NCC1COc2ccccc2O1 (stereo unspecified)	39.9*	1.0	-2.7	-10.7	2.2	-8.8
COc1ccccc1N1C(=O)c2cccc3c(C(=O)O)ccc(c23)C1=O	0.3	-0.4	-1.7	12.9	38.1*	-1.8
COc1cccc(-c2cc3nc(-c4ccccc4)cc(N4CCN(C(=O)c5ccoc5)CC4)n3n2)c1	0.0	.	.	39.8	.	.
COC(=O)Nc1csc2c1NC(=O)CCCC2	13.6	-27.5	-13.8	-23.4	-2.7	-5.0
COC(=O)C1=C(C)OC(N)=C(C#N)C1c1cc(C)sc1C (stereo unspecified)	0.4	-28.3	10.0	11.5	23.6	-14.2
COc1ccc(CNC(=O)c2cc3c(=O)n4cccc(C)c4nc3n(CC3CCCO3)c2=N)cc1 (stereo unspecified)	-0.5	-17.7	-3.2	-9.6	29.7	-18.3
COc1cc(CNC2CCCC2)cc(Cl)c1OCc1ccccc1F	39.0*	6.4	8.6	26.8	15.4	20.9
CSc1ccc(CCNC(=O)CCc2nnc3ccc(N4CCC5(CC4)OCCO5)nn23)cc1	2.7	-35.0	3.4	-5.1	9.0	-15.5
CCOc1ccc(-c2cc(N)n(S(=O)(=O)c3cccc4nsnc34)n2)cc1	-3.1	-38.6	-7.9	-5.1	18.2	-24.6
Cn1cc(S(=O)(=O)N2CCc3ccccc32)cc1C(=O)NC(C)(C)C	3.1	-9.6	-2.7	-18.4	7.4	32.5*
Cc1nc(NC(=O)c2ccccc2)sc1-c1csc(NCc2ccccc2)n1	0.2	-17.2	0.6	8.2	20.6	-14.5
O=C(CNC(=O)c1ccccc1Br)N/N=C/c1cc(Br)ccc1O	22.7	-32.9	-2.9	5.7	14.4	-15.2
Cc1sc2nc(CSC(C)C(=O)N(C)CC(=O)Nc3ccccc3C(F)(F)F)[nH]c(=O)c2c1C (stereo unspecified)	6.6	6.8	.	9.8	70.8*	-23.1
CCOC(=O)CSc1nnc(CNC(=O)c2ccc(OC)cc2OC)n1C	18.7	-5.2	24.8	-2.9	12.9	-0.7
COc1ccc(N2CCN(C(c3ccccc3OC)c3nnnn3C3CCCC3)CC2)cc1 (stereo unspecified)	-1.3	.	3.6	2.4	.	.
SMILES	TAAR1 ag	OX1R antag-1	GPR7 antag	TAAR1 antagonist	OX1R antag-2	CHO parental Ca
O=[N+]([O-])c1ccc2ncnc(N3CCN(Cc4ccc5c(c4)OCO5)CC3)c2c1	1.9	-20.2	0.7	3.4	56.0*	-3.7
CCOc1ccc(NC(=NCc2ccc3c(c2)OCO3)SC2CC(=O)N(c3ccc(C(=O)O)cc3)C2=O)cc1 (stereo unspecified)	7.4	51.1*	-7.0	-9.0	26.7	37.5*
CN(CC(=O)Nc1cccnc1Cl)S(=O)(=O)c1ccc(Cl)cc1	-0.5	-3.0	-20.1	8.1	-5.9	-3.4
Cc1cc(C)n(C(=O)c2cccc([N+](=O)[O-])c2)n1	-0.3	-1.8	-14.9	1.0	23.7	-3.9
COc1ccccc1CCNC(=O)C(=O)NCC1OCCCN1S(=O)(=O)c1cc(C)ccc1C (stereo unspecified)	5.8	10.9	-6.4	4.9	65.5*	-24.5
COc1cc(/C=C2\SC(=O)NC2=O)ccc1OCC(=O)N1CCOCC1	-0.8	15.6	.	-9.9	51.8*	-13.7
CN1c2ccccc2C(C)(C)C12CCCC(=O)N2 (stereo unspecified)	9.2	-17.7	-4.0	15.8	3.7	-16.4
N#Cc1ccc(CSc2nnc(-c3ccncc3)n2CCc2ccccc2)cc1	5.4	-14.8	5.7	-13.5	46.8	-21.8
Cn1nc(C(C)(C)C)cc1C(=O)NCc1cc(F)cc2c1OCOC2	8.7	29.1	0.5	50.3*	14.1	23.3
O=[N+]([O-])c1cccc(Nc2c([N+](=O)[O-])ccc3nonc23)c1	2.5	-9.8	-11.3	-16.7	-8.5	-4.3
C=CCn1c(-c2cccs2)nc2nc3ccccc3nc21	11.3	-13.2	-16.1	14.9	72.4*	-20.5
CC(=O)Nc1cccc(NC(=O)COC(=O)CO/N=C(\C)c2ccc3c(c2)OCO3)c1	2.9	22.2	12.2	11.6	73.6*	-8.0
Cc1ccccc1OCC(=O)Nc1ccc(N2CCN(C(=O)c3ccco3)CC2)cc1	16.5	1.9	-0.1	59.5*	11.0	-5.3
O=C(NNC(=O)C1CCN(Cc2ccc(F)cc2Cl)CC1)Nc1ccc([N+](=O)[O-])cc1	4.1	-26.2	-6.2	22.9	5.8	-17.9
N#CCN1C(=S)N=C(Nc2cccc(Cl)c2)C12CCCCC2	12.3	-10.7	-18.1	-6.4	42.5	47.1*
C[n+]1c2n(c3ccccc31)N=C(c1cc(C(C)(C)C)c(O)c(C(C)(C)C)c1)CS2	5.6	-4.1	70.1*	-2.4	10.5	17.6
O=C(Nc1ccc(Cl)cn1)C1CCCN1S(=O)(=O)c1ccccc1 (stereo unspecified)	3.5	19.3	-14.4	6.8	69.5*	-18.6
COc1cc(Nc2ccccc2Cl)c([N+](=O)[O-])nc1[N+](=O)[O-]	-1.5	-8.3	-13.1	-23.4	41.2*	-16.0
COCCN(CC(=O)Nc1cccc(C)c1C)C(=O)c1ccc2c(c1)OCO2	-0.5	.	.	-5.5	.	.
Cc1ccc(N=C(NO)c2nonc2N)cc1	0.1	-1.4	-11.9	17.6	0.7	-18.2
CC(=O)Nc1ccc(NC(=O)CCn2nnc3ccccc32)cc1	-0.4	-4.5	-12.0	-5.6	15.7	0.0
COc1ccc(CNC(=O)Nc2nc(C(N)Cc3ccc(Cl)cc3)cs2)cc1 (stereo unspecified)	50.1*	.	.	66.1*	.	.
CCOc1ccc(NS(=O)(=O)c2cc(OC)ccc2OC)cc1	7.9	-8.4	-6.8	-19.1	7.2	-6.2
O=C(NCc1ccccc1)c1onc(CSc2ccccc2)c1C(=O)NCC1CC1	14.2	46.7	.	56.0*	62.3	47.5*
O=C(NC1CCCCC1)C1CCCN(S(=O)(=O)c2cccc3cccnc23)C1 (stereo unspecified)	1.3	-22.2	-29.2	-16.9	16.9	-13.6
